Counter-ions that a name gives are not always drawn.
Legend:
[1] = target: Cathepsin B (Homo sapiens) (UniProt P07858); assay: (§1) Inhibition of recombinant cathepsin B (unknown origin) endopeptidase activity expressed in Escherichia coli assessed as residual activity at 100 uM using Z-RR-AMC as substrate preincubated for 30 mins under shaking in presence of 5 mM cysteine followed by substrate addition relative to control
[2] = Inhibition of Escherichia coli MurA using UNAG and PEP as substrate preincubated for 30 mins in presence of UNAG followed by PEP addition and measured after 15 mins by malachite green colorimetric assay
In short: (§2)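 IC50 from MurA (E. coli or S. aureus) residual activities at seven compound concentrations. Conditions: 30 min preincubation with UNAG at 37 °C, then PEP, 15 min at 37 °C, in 50 mM Hepes pH 7.8, 0.005% Triton X-114 and 5% DMSO. Malachite green read at 650 nm. Values are means of duplicates.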

Staphylococcus aureus = assay: Inhibition of Staphylococcus aureus MurA expressed in Escherichia coli assessed as residual activity at 100 uM using UNAG and PEP as substrate preincubated for 30 mins in presence of UNAG followed by PEP addition and measured after 15 mins by malachite green colorimetric assay relative to control; settings: time 45.0 min
[3] = Inhibition of recombinant cathepsin X (unknown origin) expressed in Pichia pastoris assessed as residual activity at 100 uM using Abz-Fek(Dnp)-OH as substrate preincubated for 30 mins under shaking in presence of 5 mM cysteine followed by substrate addition relative to control; settings: Homo sapiens
Escherichia coli [4] = assay: Inhibition of Escherichia coli MurA assessed as residual activity at 100 uM using UNAG and PEP as substrate preincubated for 30 mins in presence of UNAG followed by PEP addition and measured after 15 mins in presence of 5 mM cysteine by malachite green colorimetric assay relative to control; settings: time 45.0 min
In short: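 MurA from E. coli, with the enzyme diluted in Hepes pH 7.8 containing cysteine (15 mM in buffer, giving 5 mM in incubation). Preincubated with UNAG and compound for 30 min at 37 °C, then PEP added and reacted 15 min at 37 °C. Phosphate read by malachite green at 650 nm. Duplicates; residual activity is versus DMSO control.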

Escherichia coli [5] = assay: Inhibition of Escherichia coli MurA assessed as residual activity at 100 uM using UNAG and PEP as substrate preincubated for 30 mins in presence of UNAG followed by PEP addition and measured after 15 mins by malachite green colorimetric assay relative to control; settings: time 45.0 min
[6] = Inhibition of Staphylococcus aureus MurA expressed in Escherichia coli using UNAG and PEP as substrate preincubated for 30 mins in presence of UNAG followed by PEP addition and measured after 15 mins by malachite green colorimetric assay; in short: as §2
[7] = target: Cathepsin B (Homo sapiens) (UniProt P07858); assay: as §1, with “exopeptidase” for “endopeptidase”, “Abz-GIVRAK(Dnp)-OH” for “Z-RR-AMC”
Escherichia coli [8] = assay: Inhibition of Escherichia coli MurA assessed as residual activity at 25 uM using UNAG and PEP as substrate preincubated for 30 mins in presence of UNAG followed by PEP addition and measured after 15 mins by malachite green colorimetric assay relative to control
Escherichia coli [9] = assay: Inhibition of Escherichia coli MurA assessed as residual activity at 1 mM using UNAG and PEP as substrate preincubated for 30 mins in presence of UNAG followed by PEP addition and measured after 15 mins by malachite green colorimetric assay relative to control; settings: time 45.0 min
[10] = Drug degradation in pH 7.4 PBS buffer at 100 uM measured up to 24 hrs by LC-MS/MS analysis; format: physicochemical; settings: pH 7.4, 24 h
Escherichia coli [11] = assay: Inhibition of Escherichia coli MurA assessed as residual activity at 250 uM using UNAG and PEP as substrate preincubated for 30 mins in presence of UNAG followed by PEP addition and measured after 15 mins by malachite green colorimetric assay relative to control; settings: time 45.0 min

## C=CS(=O)(=O)c1ccccc1 [(ETHENYLSULFONYL)BENZENE]
[1]
  Activity: 100%
[2]
  IC50: 15 µM
Staphylococcus aureus
  Activity: 30%
[3]
  Activity: 93%
Escherichia coli [4]
  Activity: 96%
Escherichia coli [5]
  Activity: 12%
[6]
  IC50: 34 µM
[7]
  Activity: 87%

## COc1cc2c(cc1OC)CN(C(=O)CCl)CC2
[2]
  IC50: 141 µM
Staphylococcus aureus
  Activity: 54%
[3]
  Activity: 97%
Escherichia coli [4]
  Activity: 98%
Escherichia coli [5]
  Activity: 61%
[6]
  IC50: 171 µM

## O=C(CCl)c1ccccc1 [PHENACYL CHLORIDE]
[1]
  Activity: 63%
[2]
  IC50: 2.25 µM
Staphylococcus aureus
  Activity: 7%
[3]
  Activity: 86%
Escherichia coli [4]
  Activity: 93%
Escherichia coli [5]
  Activity: 3%
[6]
  IC50: 3.02 µM
[7]
  Activity: 34%

## S=C=NCc1ccccc1 [BENZYL ISOTHIOCYANATE]
[1]
  Activity: 75%
[2]
  IC50: 3.7 µM
Staphylococcus aureus
  Activity: 41%
[3]
  Activity: 22%
Escherichia coli [4]
  Activity: 100%
Escherichia coli [5]
  Activity: 3%
[7]
  Activity: 18%

## O=C(CCl)Nc1cc(C(F)(F)F)cc(C(F)(F)F)c1
[1]
  Activity: 75%
[2]
  IC50: 75 µM
Staphylococcus aureus
  Activity: 96%
[3]
  Activity: 96%
Escherichia coli [4]
  Activity: 80%
[6]
  IC50: 100 µM

## S=C=Nc1ccccc1 [PHENYLISOTHIOCYANATE]
[1]
  Activity: 100%
[2]
  IC50: 90 µM
Staphylococcus aureus
  Activity: 75%
[3]
  Activity: 67%
Escherichia coli [4]
  Activity: 91%
Escherichia coli [5]
  Activity: 53%
[7]
  Activity: 98%

## O=C1C=CC(=O)N1C1CCCCC1
[1]
  Activity: 96%
[2]
  IC50: 0.554 µM
Staphylococcus aureus
  Activity: 0.3%
[3]
  Activity: 96%
Escherichia coli [8]
  Activity: 85%
Escherichia coli [4]
  Activity: 100%
Escherichia coli [5]
  Activity: 1%
[6]
  IC50: 0.652 µM
[7]
  Activity: 89%

## COc1cc(NC(=O)CCl)cc(OC)c1
[1]
  Activity: 90%
Staphylococcus aureus
  Activity: 52%
[3]
  Activity: 84%
Escherichia coli [4]
  Activity: 96%
Escherichia coli [5]
  Activity: 61%
[7]
  Activity: 87%

## N#C/C=C/C(F)(F)F
Escherichia coli [9]
  Activity: 100%
[1]
  Activity: 100%
[2]
  IC50: 95 µM
Staphylococcus aureus
  Activity: 81%
[3]
  Activity: 86%
Escherichia coli [4]
  Activity: 100%
Escherichia coli [5]
  Activity: 47%
[7]
  Activity: 88%

## COC(=O)/C=C/C(=O)OC [DIMETHYL FUMARATE]
Escherichia coli [9]
  Activity: 88%
[1]
  Activity: 100%
[2]
  IC50: 172 µM
Staphylococcus aureus
  Activity: 82%
[3]
  Activity: 89%
Escherichia coli [4]
  Activity: 90%
Escherichia coli [5]
  Activity: 50%
[7]
  Activity: 100%

## C=CC(=O)N1CCC(Cc2ccccc2)CC1
[10]
  Stabilty: Unstable

## C=CC(=O)Nc1cc(C(F)(F)F)cc(C(F)(F)F)c1
Escherichia coli [9]
  Activity: 86%
[2]
  IC50: 164 µM
Staphylococcus aureus
  Activity: 72%
[3]
  Activity: 92%
Escherichia coli [4]
  Activity: 100%

## C[C@@H]1O[C@@H]1P(=O)(O)O
Escherichia coli [8]
  Activity: 3%

## CCOC(=O)C#CC(F)(F)F
[1]
  Activity: 100%
[2]
  IC50: 24 µM
Staphylococcus aureus
  Activity: 31%
[3]
  Activity: 99%
Escherichia coli [4]
  Activity: 98%
Escherichia coli [5]
  Activity: 15%
Escherichia coli [11]
  Activity: 100%
[6]
  IC50: 47 µM
[7]
  Activity: 89%

## C/C=N/Nc1cc2ccccc2cn1
[1]
  Activity: 100%
Staphylococcus aureus
  Activity: 54%
[3]
  Activity: 79%
Escherichia coli [4]
  Activity: 100%
Escherichia coli [5]
  Activity: 99%
[7]
  Activity: 100%

## O=C(CCl)Nc1ccccc1
[1]
  Activity: 100%
Staphylococcus aureus
  Activity: 59%
[3]
  Activity: 99%
Escherichia coli [4]
  Activity: 95%
Escherichia coli [5]
  Activity: 100%
[7]
  Activity: 88%

## C/C=C/C(=O)OC
[1]
  Activity: 100%
[2]
  IC50: 227 µM
Staphylococcus aureus
  Activity: 66%
[3]
  Activity: 84%
Escherichia coli [4]
  Activity: 96%
Escherichia coli [5]
  Activity: 41%
[7]
  Activity: 97%

## Cc1ccc(S)cc1
[1]
  Activity: 100%
[2]
  IC50: 1.25 µM
Staphylococcus aureus
  Activity: 23%
[3]
  Activity: 100%
Escherichia coli [4]
  Activity: 94%
Escherichia coli [5]
  Activity: 6%
[6]
  IC50: 7.83 µM
[7]
  Activity: 67%

## O=C(CBr)c1ccccc1
[1]
  Activity: 83%
Staphylococcus aureus
  Activity: 7%
[3]
  Activity: 75%
Escherichia coli [4]
  Activity: 94%
Escherichia coli [5]
  Activity: 2%
[7]
  Activity: 27%

## O=c1[nH]sc2ccccc12
[1]
  Activity: 100%
[2]
  IC50: 1.1 µM
Staphylococcus aureus
  Activity: 0%
[3]
  Activity: 100%
Escherichia coli [4]
  Activity: 99%
Escherichia coli [5]
  Activity: 2%
[6]
  IC50: 0.926 µM
[7]
  Activity: 96%

## FC(F)(F)c1cccc(N=C=S)c1
[1]
  Activity: 100%
[2]
  IC50: 28 µM
Staphylococcus aureus
  Activity: 9%
[3]
  Activity: 87%
Escherichia coli [4]
  Activity: 99%
Escherichia coli [5]
  Activity: 3%
[6]
  IC50: 53 µM
[7]
  Activity: 97%

## COc1ccccc1C(=O)CBr
[1]
  Activity: 90%
[2]
  IC50: 0.384 µM
Staphylococcus aureus
  Activity: 4%
[3]
  Activity: 74%
Escherichia coli [4]
  Activity: 100%
Escherichia coli [5]
  Activity: 3%
[6]
  IC50: 1.82 µM
[7]
  Activity: 55%

## O=C1C=CC(=O)N1Cc1ccccc1
[1]
  Activity: 100%
[2]
  IC50: 0.565 µM
Staphylococcus aureus
  Activity: 0%
[3]
  Activity: 96%
Escherichia coli [4]
  Activity: 99%
Escherichia coli [5]
  Activity: 2%
[6]
  IC50: 1.04 µM
[7]
  Activity: 87%

## COc1ccc(N=C=S)cc1
[1]
  Activity: 100%
[2]
  IC50: 45 µM
Staphylococcus aureus
  Activity: 91%
[3]
  Activity: 55%
Escherichia coli [4]
  Activity: 94%
Escherichia coli [5]
  Activity: 33%
[7]
  Activity: 99%

## C/C=C/C#N
[1]
  Activity: 100%
Staphylococcus aureus
  Activity: 97%
[3]
  Activity: 90%
Escherichia coli [4]
  Activity: 100%
Escherichia coli [5]
  Activity: 100%
[7]
  Activity: 87%

## CC#CC(=O)OCC
[1]
  Activity: 96%
Staphylococcus aureus
  Activity: 91%
[3]
  Activity: 96%
Escherichia coli [4]
  Activity: 100%
Escherichia coli [5]
  Activity: 82%
[7]
  Activity: 84%

## CCOC(=O)C#Cc1ccccc1
[1]
  Activity: 85%
Staphylococcus aureus
  Activity: 67%
[3]
  Activity: 92%
Escherichia coli [4]
  Activity: 99%
Escherichia coli [5]
  Activity: 75%
[7]
  Activity: 70%

## O=C(CCl)N1CCC(Cc2ccccc2)CC1
[1]
  Activity: 78%
Staphylococcus aureus
  Activity: 55%
Escherichia coli [4]
  Activity: 99%

— ChEMBL document CHEMBL4680109, “A road map for prioritizing warheads for cysteine targeting covalent inhibitors” (Eur J Med Chem, 2018)
